According to ChEMBL document CHEMBL4837193 (Eur J Med Chem, 2021):
One block for each molecule: values may come before it. Calls of active or inactive are those of the source. The calls are words filed in the database; no cut-off is given here.

Tests used:
HeLa [1] = assay: Antiproliferative activity against human HeLa cells assessed as cell growth inhibition after 48 hrs by MTT assay; format: functional, cell-based
How it was run: (§1)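 Cells grown at 37 °C with CO2 in RPMI-1640 or DMEM plus 10% FBS. Seeded at 2 × 10³ per well, attached 24 h, then medium changed. Compound exposure 48 h at 37 °C, DMSO 0.1% as vehicle. MTT added and incubated a further 4 h. Crystals dissolved, absorbance read at 570 nm. IC50 from curve fitting, mean ± SD of three independent experiments.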

HeLa [2] = assay: Induction of apoptosis in human HeLa cells assessed as early apoptotic cells at 30 nM after 24 hrs by AnnexinV/PI-staining based flow cytometry (reference value: 2.87%)
HeLa [3] = assay: Cell cycle arrest in human HeLa cells assessed as increase in cells accumulation at G0/G1 phase at 30 nM measured after 24 hrs by propidium iodide staining based flow cytometric analysis (reference value: 67.22 %); format: functional
HeLa [4] = assay: Induction of apoptosis in human HeLa cells assessed as late apoptotic cells at 60 nM after 24 hrs by AnnexinV/PI-staining based flow cytometry (reference value: 0.884 %)
Tubulin (Homo sapiens) [5] = biological target: T1, Tubulin (Homo sapiens) (UniProt P68371+Q9H4B7+P0DPH7+P68366+Q13509+Q71U36+P04350+Q3ZCM7+P07437+P68363+Q9BQE3+Q6PEY2+Q13885+Q9BVA1+Q9BUF5); assay: Inhibition of […]colchicine binding to tubulin (unknown origin) at 4 uM incubated for 45 mins by fluorescence assay relative to control; format: protein-complex assay
How it was run: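 Tubulin (4 µM) preincubated 45 min at 37 °C with test agent (20–80 µM), then colchicine (4 µM) added. After a further 45 min at 37 °C, fluorescence read at excitation 340 nm and emission 435 nm, with buffer blank subtracted.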

HeLa [6] = assay: Cell cycle arrest in human HeLa cells assessed as increase in cells accumulation at S phase at 30 nM measured after 24 hrs by propidium iodide staining based flow cytometric analysis (reference value: 20.29 %); format: functional
Tubulin (Homo sapiens) [7] = biological target: T1, Tubulin (Homo sapiens); assay: Inhibition of tubulin polymerization (unknown origin) at 10 uM measured after 30 mins every 1 min for 20 mins by spectrophotometric method; format: protein-complex assay
How it was run: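 Tubulin at 2 mg/mL in PEM buffer (100 mM PIPES pH 6.9, 1 mM MgCl2, 1 mM EGTA, 5% glycerol) preincubated on ice with compound or DMSO, then GTP added. After 0.5 h, A340 read every 1 min for 20 min at 37 °C. Plateau values used. Single-point inhibition at 10 µM; IC50 is the concentration halving polymerization at 20 min, mean ± SD of three experiments.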

HeLa [8] = assay: Cell cycle arrest in human HeLa cells assessed as increase in cells accumulation at S phase at 60 nM measured after 24 hrs by propidium iodide staining based flow cytometric analysis (reference value: 20.29 %); format: functional
HeLa [9] = assay: Induction of cell cycle arrest in human Hela cells assessed as decrease in cdc2 expression measured after 24 hrs by Western blot analysis relative to control; format: functional, cell-based; details: dose 30-120 nM
How it was run: (§2)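 HeLa cells treated as for cell-cycle analysis (30, 60, 120 nM, 24 h), then lysed and protein quantified. Lysates boiled 5 min, run on SDS-PAGE and transferred to PVDF. Membranes blocked in 5% skim milk 1 h at RT, primary antibodies overnight at 4 °C, β-actin/GAPDH as loading controls. Secondary antibody 1:4000 for 2 h at RT. Mean ± SD of three independent experiments.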

HeLa [10] = assay: Induction of apoptosis in human HeLa cells assessed as late apoptotic cells at 30 nM after 24 hrs by AnnexinV/PI-staining based flow cytometry (reference value: 0.884 %)
HeLa [11] = assay: Cell cycle arrest in human HeLa cells assessed as increase in cells accumulation at G2/M phase at 60 nM measured after 24 hrs by propidium iodide staining based flow cytometric analysis (reference value: 12.49 %); format: functional
T47D = assay: Antiproliferative activity against human T47D cells assessed as cell growth inhibition after 48 hrs by MTT assay; format: functional, cell-based
HeLa [12] = assay: Cell cycle arrest in human HeLa cells assessed as increase in cells accumulation at S phase at 120 nM measured after 24 hrs by propidium iodide staining based flow cytometric analysis (reference value: 20.29 %); format: functional
HeLa [13] = assay: Induction of cell cycle arrest in human Hela cells assessed as increase in cyclin B1 expression measured after 24 hrs by Western blot analysis relative to control; format: functional, cell-based; details: dose 30-120 nM; how it was run: as §2
HeLa [14] = assay: Induction of apoptosis in human HeLa cells assessed as early apoptotic cells at 120 nM after 24 hrs by AnnexinV/PI-staining based flow cytometry (reference value: 2.87%)
HeLa [15] = assay: Induction of apoptosis in human HeLa cells assessed as effect on Bax level incubated for 24 hrs by Western blot analysis; format: functional, cell-based; how it was run: as §2
Tubulin = assay: Inhibition of tubulin polymerization (unknown origin) measured afer 30 mins every 1 min for 20 mins by spectrophotometric method; format: protein-complex assay, Homo sapiens
How it was run: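 Tubulin at 2 mg/mL in PEM buffer (100 mM PIPES pH 6.9, 1 mM MgCl2, 1 mM EGTA, 5% glycerol) preincubated on ice with compound or DMSO, then GTP added. After 0.5 h, A340 read every 1 min for 20 min at 37 °C. Plateau values used.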

HCT-116 = assay: Antiproliferative activity against human HCT-116 cells assessed as cell growth inhibition after 48 hrs by MTT assay; format: functional, cell-based; details: HCT-116, 48 h; how it was run: as §1
HeLa [16] = assay: Induction of apoptosis in human HeLa cells assessed as early apoptotic cells at 60 nM after 24 hrs by AnnexinV/PI-staining based flow cytometry (reference value: 2.87%)
HeLa [17] = assay: Induction of apoptosis in human HeLa cells assessed as necrotic cells at 30 nM after 24 hrs by AnnexinV/PI-staining based flow cytometry (reference value: 0.093 %)
A549 = assay: Antiproliferative activity against human A549 cells assessed as cell growth inhibition after 48 hrs by MTT assay; format: functional, cell-based; details: A549, 48 h; how it was run: as §1
HeLa [18] = assay: Induction of apoptosis in human HeLa cells assessed as increase in cleaved PARP level incubated for 24 hrs by Western blot analysis; format: functional, cell-based; how it was run: as §2
HEK293 = assay: Antiproliferative activity against human HEK293 cells assessed as cell growth inhibition after 48 hrs by MTT assay; format: cell-based; details: HEK293, 48 h; how it was run: as §1
HeLa [19] = assay: Induction of apoptosis in human HeLa cells assessed as late apoptotic cells at 120 nM after 24 hrs by AnnexinV/PI-staining based flow cytometry (reference value: 0.884 %)
HeLa [20] = assay: Induction of apoptosis in human HeLa cells assessed as necrotic cells at 60 nM after 24 hrs by AnnexinV/PI-staining based flow cytometry (reference value: 0.093 %)
HeLa [21] = assay: Cell cycle arrest in human HeLa cells assessed as increase in cells accumulation at G2/M phase at 120 nM measured after 24 hrs by propidium iodide staining based flow cytometric analysis (reference value: 12.49 %); format: functional
HeLa [22] = assay: Cell cycle arrest in human HeLa cells assessed as increase in cells accumulation at G0/G1 phase at 120 nM measured after 24 hrs by propidium iodide staining based flow cytometric analysis (reference value: 67.22 %); format: functional
HeLa [23] = assay: Cell cycle arrest in human HeLa cells assessed as increase in cells accumulation at G2/M phase at 30 nM measured after 24 hrs by propidium iodide staining based flow cytometric analysis (reference value: 12.49 %); format: functional
HepG2 = assay: Antiproliferative activity against human HepG2 cells assessed as cell growth inhibition after 48 hrs by MTT assay; format: functional, cell-based; details: HepG2, 48 h; how it was run: as §1
HT-29 = assay: Antiproliferative activity against human HT29 cells assessed as cell growth inhibition after 48 hrs by MTT assay; format: functional, cell-based; details: HT-29, 48 h
HeLa [24] = assay: Induction of apoptosis in human HeLa cells assessed as necrotic cells at 120 nM after 24 hrs by AnnexinV/PI-staining based flow cytometry (reference value: 0.093 %)
HeLa [25] = assay: Cell cycle arrest in human HeLa cells assessed as increase in cells accumulation at G0/G1 phase at 60 nM measured after 24 hrs by propidium iodide staining based flow cytometric analysis (reference value: 49.85 %); format: functional

- IC50 (HeLa [1]): 0.9 µM
SMILES: COc1ccc(-c2nc3nccc(-c4cc(OC)c(OC)c(OC)c4)n3n2)cc1

- IC50 (HeLa [1]): > 30 µM
SMILES: COc1cc(-c2nc3nccc(-c4ccco4)n3n2)cc(OC)c1OC

- IC50 (HeLa [1]): > 30 µM
SMILES: COc1ccc(-c2ccnc3nc(-c4cc(OC)c(OC)c(OC)c4)nn23)cc1Cl

- IC50 (HeLa [1]): > 30 µM
SMILES: COc1cc(-c2nc3nccc(-c4ccc(C)cc4)n3n2)cc(OC)c1OC

- IC50 (HeLa [1]): > 30 µM
SMILES: COc1cc(-c2nc3nccc(-c4ccc([N+](=O)[O-])cc4)n3n2)cc(OC)c1OC

- IC50 (HeLa [1]): > 30 µM
SMILES: COc1cc(-c2nc3nccc(-c4cc(OC)c(OC)c(OC)c4)n3n2)cc(OC)c1OC

- inhibition (Tubulin (Homo sapiens) [5]): Dose-Dependent Effect
- inhibition (Tubulin (Homo sapiens) [7]): 94%
- IC50 (T47D): 3.49 µM
- IC50 (Tubulin): 1.3 µM
- IC50 (HCT-116): 18.4 µM
- IC50 (HeLa [1]): 0.06 µM
- IC50 (A549): 6.05 µM
- IC50 (HepG2): 14.7 µM
- IC50 (HT-29): 0.24 µM
SMILES: COc1ccc(-c2nc3nccc(-c4cc(OC)c(OC)c(OC)c4)n3n2)cc1O
- Activity (HeLa [2]): 8.5%
- Activity (HeLa [3]): 66.03%
- Activity (HeLa [4]): 8.85%
- Activity (HeLa [6]): 17.79%
- Activity (HeLa [8]): 27.84%
- Activity (HeLa [9]): Active
- Activity (HeLa [10]): 5.61%
- Activity (HeLa [11]): 22.81%
- Activity (HeLa [12]): 24.67%
- Activity (HeLa [13]): Dose-Dependent Effect
- Activity (HeLa [14]): 14.3%
- Activity (HeLa [15]): inactive
- Activity (HeLa [16]): 10.5%
- Activity (HeLa [17]): 0.329%
- Activity (HeLa [18]): Active
- IC50 (HEK293): > 100 µM
- Activity (HeLa [19]): 19.3%
- Activity (HeLa [20]): 1.07%
- Activity (HeLa [21]): 46.82%
- Activity (HeLa [22]): 29.01%
- Activity (HeLa [23]): 16.18%
- Activity (HeLa [24]): 2.37%
- Activity (HeLa [25]): 49.85%

- IC50 (HeLa [1]): > 30 µM
SMILES: COc1cc(-c2nc3nccc(-c4ccccc4C)n3n2)cc(OC)c1OC

- IC50 (HeLa [1]): > 30 µM
SMILES: COc1cc(-c2nc3nccc(-c4cccs4)n3n2)cc(OC)c1OC

- IC50 (HeLa [1]): > 30 µM
SMILES: COc1cc(-c2nc3nccc(-c4cc5ccccc5oc4=O)n3n2)cc(OC)c1OC

- inhibition (Tubulin (Homo sapiens) [7]): 49%
- IC50 (T47D): 6.51 µM
- IC50 (Tubulin): 12.2 µM
- IC50 (HCT-116): > 100 µM
- IC50 (HeLa [1]): 0.11 µM
- IC50 (A549): 18.9 µM
- IC50 (HepG2): 21.1 µM
- IC50 (HT-29): 83 µM
SMILES: COc1ccc(-c2nc3nccc(-c4cc(OC)c(OC)c(OC)c4)n3n2)cc1N
- IC50 (HEK293): > 100 µM

- IC50 (HeLa [1]): > 30 µM
SMILES: COc1ccc(-c2ccnc3nc(-c4cc(OC)c(OC)c(OC)c4)nn23)cc1

- IC50 (HeLa [1]): > 30 µM
SMILES: COc1cc(-c2nc3nccc(-c4ccc(C(F)(F)F)cc4)n3n2)cc(OC)c1OC

- IC50 (HeLa [1]): 29.9 µM
SMILES: COc1cc(-c2nc3nccc(-c4ccc(N)cc4)n3n2)cc(OC)c1OC
